High-throughput results from PubChem BioAssay.
Only some compounds are listed: those with a hit (about 3.1% of all), similar ones and a draw of the others.
UBC13 polyUb: UBC13 polyubiquitin chain formation inhibitors, primary screen, biochemical, TR-FRET, uHTS; Ubiquitin-conjugating enzyme E2 N (Homo sapiens), P61088; inhibition, % at 20 µM; 0.47% of 330,000 active; AID 485273, 2010; in the data active = inhibition above about 45%, passing the limit was not always enough
SENP6 inh: SENP6 protease inhibitors, primary screen, biochemical, luminescence, uHTS; Recombinant SENP6 catalytic domain, aminoluciferin luminescence; inhibition, % at 10 µM; 1.8% of 330,000 active; AID 2599, 2010;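 active = inhibition above about 50% at the single tested dose, limit read from the data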
Apaf-1 inh: inhibitors of human Apaf-1 apoptosome, primary screen, biochemical, DEVD-Rh110 fluorescence, uHTS; Apoptotic protease-activating factor 1 (Homo sapiens), O14727; reconstituted apoptosome caspase-3 activity; inhibition, % at 20 µM; 0.71% of 330,000 active; AID 489030, 2010; active = inhibition of at least 40% at 20 µM
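Medium: Hepes buffer, pH 7.5 / System: biochemical Apaf-1 apoptosome reconstitution / Measured by: Rh110 fluorescence, excitation 480 nm, emission 540 nm / Times: compound with Apaf-1, dATP, procaspase-3 30 min, then 50 min reaction, room temperature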
SENP7 inh: SENP7 protease inhibitors, primary screen, biochemical, luminescence, uHTS | Sentrin-specific protease 7 (Homo sapiens), Q9BQF6 | recombinant SENP7, Z-RLRGG-aminoluciferin luminescence, 40 min | inhibition, % at 5 µM | 1.5% of 330,000 active;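 active = inhibition above about 50% at the single test dose, limit read from the data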
SENP8 block-1: human SENP8 protease inhibitors, primary screen, biochemical, fluorescence, Nedd8 protein substrate, uHTS. Sentrin-specific protease 8 (Homo sapiens), Q96LD8. recombinant SENP8. inhibition, % at 20 µM. 0.64% of 360,000 active; in the data active = inhibition mostly above about 40%, no sharp cut-off; inactive = mostly below about 27%
SENP8 block-2: SENP8 protease inhibitors, primary screen, biochemical, luminescence; Sentrin-specific protease 8 (Homo sapiens), Q96LD8; purified SENP8, Z-RLRGG-aminoluciferin cleavage; inhibition, % at 10 µM; 1.2% of 330,000 active; AID 2540, 2010; in the data active = inhibition above about 50%
SENP8 conf: SENP8 protease inhibitors, retest, confirmation, biochemical, luminescence, single concentration. 40% of 6,200 active. shares compounds with SENP7 inh. Recombinant SENP8, Z-RLRGG-aminoluciferin luminescence, 60 min. inhibition, % at 12.5 µM;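 active = mean inhibition across replicates above about 50%, limit read from the data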
SENP6 confirm: SENP6 protease inhibitors, confirmation, biochemical, luminescence, single concentration. inhibition, % at 12.5 µM. shares compounds with SENP7 inh. 58% of 6,200 active. recombinant SENP6, Z-RLRGG-aminoluciferin luminescence
SENP7 confirm: SENP7 protease inhibitors, retest, confirmation, biochemical, luminescence, single concentration. shares compounds with SENP7 inh. recombinant SENP7, Z-RLRGG-aminoluciferin luminescence, 40 min. inhibition, % at 12.5 µM. 69% of 6,200 active
Casp3 SENP sel: caspase-3 protease inhibitors, confirmation, selectivity assay for SENP inhibitor project, biochemical, single concentration | shares compounds with SENP7 inh | purified caspase-3, Z-DEVD-aminoluciferin luminescence, 60 min | inhibition, % at 12.5 µM | 60% of 6,200 active | AID 488918, 2010;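 active = mean inhibition above about 50%, limit read from the data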
SENP luc ctr: counter-screen for SENP inhibitors: luminescence interference; inhibition, % at 12.5 µM; Pre-incubated SENP8/Z-RLRGG-aminoluciferin, luciferase luminescence interference; shares compounds with SENP7 inh; 39% of 6,200 active;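 active = mean inhibition above about 50% when retested at one dose, limit read from the data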
Hits are given with their value; i = inactive; nt = no result given.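 The calls were made as follows, unless noted: active = mean inhibition above about 50% in the one-dose retest (limit read from the data); inactive = the rest.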

SMILES	UBC13 polyUb	SENP6 inh	Apaf-1 inh	SENP7 inh	SENP8 block-1	SENP8 block-2	SENP8 conf	SENP6 confirm	SENP7 confirm	Casp3 SENP sel	SENP luc ctr
CCc1cc(-c2ccc3c(c2)COc2c4ccccc4nn2-3)on1	i	81	i	i	i	89	i	89	94	70	i
c1ccc(-n2nnc(-c3cccnc3)n2)cc1	i	i	i	i	i	i	nt	nt	nt	nt	nt
CCCC(C(=O)NC1CCCC1)N(CC1CCCO1)C(=O)c1snc(C(N)=O)c1N (stereo not drawn)	i	i	i	i	i	i	nt	nt	nt	nt	nt
CCCC(=O)N1CCC1(C)C(=O)Nc1ccc(OC(F)F)cc1 (stereo not drawn)	nt	nt	nt	nt	i	nt	nt	nt	nt	nt	nt
CCc1nc2ccc(C(=O)NC3CCN(Cc4ccccc4)CC3)cn2c1N(C)Cc1cc2ccccc2s1	nt	nt	nt	nt	i	nt	nt	nt	nt	nt	nt
CN(Cc1cn(Cc2ccc(Cl)cc2)nn1)C1CN(Cc2cn(Cc3ccc(Cl)cc3)nn2)S(=O)(=O)C1 (stereo not drawn)	nt	nt	nt	nt	i	nt	nt	nt	nt	nt	nt
C/C(=N\NC(=O)c1cccc(C)c1)c1ccc(N2CCOCC2)cc1	i	i	i	i	i	i	nt	nt	nt	nt	nt
Cc1ccc(/C=C/C(=O)c2ccc(N3CCOCC3)cc2)s1	i	80.6	i	i	i	67.7	i	i	i	i	i
O=[N+]([O-])c1ccccc1-c1cc(-c2ccccc2O)n[nH]1	i	60.6	i	i	i	i	nt	nt	nt	nt	nt
COc1ccc(CC(N)c2csc(NC(=O)C(c3ccccc3)c3ccccc3)n2)cc1 (stereo not drawn)	nt	nt	nt	nt	i	nt	nt	nt	nt	nt	nt
Cc1ccc2c(c1)nnn2C1CCN(CC(=O)Nc2ccccc2N2CCOCC2)CC1	i	i	i	i	i	i	nt	nt	nt	nt	nt
COC(=O)C[C@H]1CC[C@@H]2[C@H](COC[C@H](O)CN2S(=O)(=O)c2ccccc2OC)O1	nt	nt	nt	nt	i	nt	nt	nt	nt	nt	nt
CC1NC(=O)c2cccnc2-n2c1nc1cc(F)ccc1c2=O (stereo not drawn)	nt	nt	nt	nt	i	nt	nt	nt	nt	nt	nt
CC(=O)c1sc(NC(=O)c2ccccc2F)nc1C	i	83	i	87	i	83	86	84	97	93	85
CC(C)=NOC(=O)c1ccc(-c2ccccc2)cc1	i	76.6	i	72.4	i	57.9	75.0	75.9	90.1	71.0	67.3
CCc1nc2ccc(C(=O)NCc3ccc4c(c3)OCO4)cn2c1N(C)Cc1cccs1	nt	nt	nt	nt	i	nt	nt	nt	nt	nt	nt
COC(=O)[C@]12CCCCC=C1N(Cc1cccc3ccccc13)C(=O)[C@H](CC(=O)N1CCSCC1)C2	nt	nt	nt	nt	i	nt	nt	nt	nt	nt	nt
CCCCn1c(N)c(N(CCC(C)C)C(=O)c2c(CC)noc2C)c(=O)[nH]c1=O	nt	nt	nt	nt	i	nt	nt	nt	nt	nt	nt
Cc1ccsc1/C=N\NC(=O)c1ccc2c(c1)OCO2	i	i	i	50.3	i	i	i	i	72.1	74.2	i
O=C(O)c1ccc(NC(=S)NC(=O)c2ccc3ccccc3c2)cc1	i	i	i	i	i	i	nt	nt	nt	nt	nt
Cc1csc(NC(=O)Nc2cccc(Cl)c2)n1	i	i	i	i	i	i	nt	nt	nt	nt	nt
c1ccc(-c2ccc(-c3ccncn3)cc2)cc1	i	61	i	84	i	51	i	i	i	i	i
O=C(Nc1cccnc1)c1cc(-c2ccco2)on1	i	i	i	58	i	i	i	i	64	79	i
O=C(O)c1cccc(NC(=O)c2ccc3c(c2)C(=O)N(C2CCCCC2)C3=O)c1	i	95	i	97	i	93	83	81	100	62	i
CCCNC(=O)C1CC(=O)N(c2ccc(OCc3ccc(F)cc3)cc2)C1 (stereo not drawn)	i	87	i	88	i	87	i	56	71	94	i
SMILES	UBC13 polyUb	SENP6 inh	Apaf-1 inh	SENP7 inh	SENP8 block-1	SENP8 block-2	SENP8 conf	SENP6 confirm	SENP7 confirm	Casp3 SENP sel	SENP luc ctr
O=C(Nc1ccc2c(c1)OCO2)c1cnccn1	i	i	i	i	i	i	nt	nt	nt	nt	nt
CCCNC(=O)C1(C)CCCN(C(=O)COCc2ccccc2)C1 (stereo not drawn)	nt	nt	nt	nt	i	nt	nt	nt	nt	nt	nt
Cc1ccc(C(=O)CC(c2cccs2)S(=O)(=O)c2ccc(C)cc2)cc1 (stereo not drawn)	i	62	i	63	i	i	i	i	i	i	i
Cc1cc(C(=O)Nc2ccc3ccccc3c2)c(C)o1	i	84	i	69	i	73	84	84	96	66	68
CC(C)NC(=O)c1ccc2c3n(nc2c1)-c1ccc(Cl)cc1CO3	i	i	i	i	i	54	i	i	62	i	i
C=CCn1c(SCn2nnc3ccccc3c2=O)nc2scc(-c3cccs3)c2c1=O	i	i	i	74	i	i	i	i	i	i	i
Cc1cccc(/C=N\NC(=O)c2ccc(Cl)cc2)c1O	i	i	i	73	i	i	i	i	i	60	i
Oc1[nH]c2ccccc2c1N=Nc1ccccc1	i	88	i	80	50	73	i	73	94	62	i
COc1ccc(C(=O)/C=C/c2ccc(O)cc2)cc1	i	i	i	62	i	51	i	57	76	i	89
CN(C)c1oc(-c2ccco2)nc1C#N	i	i	i	i	i	i	nt	nt	nt	nt	nt
Cc1cc2c(cc1C)-n1nnnc1C(N(C)Cc1ccccc1)C(=O)N2 (stereo not drawn)	nt	nt	nt	nt	i	nt	nt	nt	nt	nt	nt
COC(=O)c1ccc(NC(=O)c2ccc(NC(=O)c3ccco3)cc2)cc1	i	i	43.8	i	i	i	nt	nt	nt	nt	nt
Cc1ccc(S/C=C\C(=O)c2ccccc2)cc1	i	87	i	92	i	82	i	90	79	64	55
CCc1ccn2cc(-c3ccc4c(c3)OCO4)nc2c1	i	96	i	97	i	94	97	98	102	96	96
O=C(Nc1ccc(N2CCCCC2)cc1)c1ccc(F)cc1	i	78.9	i	83.2	i	67.9	i	i	i	i	i
CCOc1ncccc1C(=O)OCC(=O)Nc1cc(S(=O)(=O)N(CC)CC)ccc1C	i	i	i	i	i	i	nt	nt	nt	nt	nt
Cc1cccc(C)c1NC(=O)C(c1cc2ccccc2o1)N1CCN(C)CC1 (stereo not drawn)	nt	nt	nt	nt	i	nt	nt	nt	nt	nt	nt
